# In paper PMC6976987 (Molecular Genetics and Metabolism Reports, 2020):
# Tests used:
# Format in all cases: in vivo, human
# [1] = Rifampin drug interaction study: eliglustat pharmacokinetics in healthy adults; settings: for increase in eliglustat AUC: single infusion of rifampin 600 mg with single oral dose of eliglustat 127 mg; for Ratio (%) of geometric least squares mean, AUC0-t / AUC: 0 to 12 h; for Tmax: median (minimum, maximum); for AUC: AUC0-τ
# [2] = Eliglustat alone, pharmacokinetics across all three studies
# Procedure, shortened: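 Test compound given orally to healthy adults as a single dose, then BID. Terminal half-life comes from single-dose plasma profiles by non-compartmental analysis. Plasma was protein-precipitated with acetonitrile containing a 13C internal standard, solid-phase extracted and measured by LC-MS/MS. Steady state was judged by graphical examination of pre-dose (trough) concentrations during repeated dosing.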
# Safety assessments = assay: Safety assessments
# Procedure, shortened: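 Open-label study in healthy adults. Safety was monitored after a single dose (Day 1), during multiple doses alone (Days 2–8), and during co-dosing (Days 9–15 with the CYP3A/P-gp inhibitor; Days 9–18 with the CYP2D6 inhibitor). Measures: treatment-emergent AEs, clinical labs, vital signs, physical exams, 12-lead ECG, 12 h continuous telemetry. An AE counted as treatment-related if possibly, probably or definitely related to study drug.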
# [3] = CYP2D6 PMs, eliglustat 84 mg BID with oral rifampin 600 mg QD
# [4] = CYP2D6 PMs, multiple dose Day 6, test 600 mg rifampin oral QD + 84 mg eliglustat oral BID (N = 6) vs reference 84 mg eliglustat oral BID alone (N = 6)
# [5] = CYP2D6 non-PMs, eliglustat 127 mg BID with oral rifampin 600 mg QD
# [6] = CYP2D6 non-PMs, multiple dose Day 6, test 600 mg rifampin oral QD + 127 mg eliglustat oral BID (N = 18) vs reference 127 mg eliglustat oral BID alone (N = 19)
# [7] = human, plasma, oral, 84 mg, CYP2D6 PMs, eliglustat 84 mg BID, monotherapy period Days 2 to 6, mean (SD)
# [8] = human, plasma, oral, 127 mg, CYP2D6 non-PMs (N = 19), eliglustat 127 mg BID, monotherapy period Days 2 to 6, mean (SD)
# [9] = human, plasma, oral, 127 mg, IMs/EMs only (N = 14), eliglustat 127 mg BID, monotherapy period Days 2 to 6, mean (SD)
# [10] = human, plasma, po, CYP2D6 PMs, eliglustat 84 mg BID + rifampin 600 mg oral QD, concomitant period Days 2 to 6, mean (SD)
# [11] = human, plasma, po, CYP2D6 non-PMs (N = 18), eliglustat 127 mg BID + rifampin 600 mg oral QD, concomitant period Days 2 to 6, mean (SD)
# [12] = human, plasma, po, IMs/EMs only (N = 13), eliglustat 127 mg BID + rifampin 600 mg oral QD, concomitant period Days 2 to 6, mean (SD)
# [13] = concomitant dosing of eliglustat with ketoconazole, Days 9 to 15, N = 33
# [14] = ketoconazole study (N = 36), whole study
# [15] = multiple-dose eliglustat period, Days 2 to 8, N = 34
smiles,measurement,setting,value
CCCCCCCC(=O)N[C@H](CN1CCCC1)[C@H](O)c1ccc2c(c1)OCCO2 [eliglustat],increase in eliglustat AUC,[1]; CYP2D6 EMs,24%
same,reduction of eliglustat AUC0-τ compared with eliglustat alone,[1]; [3],> 95%
same,reduction of eliglustat Cmax compared with eliglustat alone,[1]; [3],> 95%
same,"Ratio (%) of geometric least squares mean, Cmax",[1]; [4],0.05%
same,"Ratio (%) of geometric least squares mean, AUC0-t",[1]; [4],0.04%
same,effect on mean eliglustat exposure,"[1]; CYP2D6 PMs, single 30-min infusion of rifampin 600 mg with single oral dose of eliglustat 84 mg",no effect
same,"Ratio (%) of geometric least squares mean, AUC0-∞","[1]; CYP2D6 PMs, single dose Day 1, test 600 mg rifampin IV + 84 mg eliglustat oral (N = 6) vs reference 84 mg eliglustat oral (N = 5)",0.95%
same,"Ratio (%) of geometric least squares mean, Cmax","[1]; CYP2D6 PMs, single dose Day 1, test 600 mg rifampin IV + 84 mg eliglustat oral (N = 6) vs reference 84 mg eliglustat oral (N = 6)",0.97%
same,reduction of eliglustat AUC0-τ (exposure) compared with eliglustat alone,[1]; [5],> 85%
same,reduction of eliglustat Cmax compared with eliglustat alone,[1]; [5],> 85%
same,"Ratio (%) of geometric least squares mean, Cmax",[1]; [6],0.16%
same,"Ratio (%) of geometric least squares mean, AUC0-t",[1]; [6],0.15%
same,"Ratio (%) of geometric least squares mean, AUC0-∞","[1]; CYP2D6 non-PMs, single dose Day 1, test 600 mg rifampin IV + 127 mg eliglustat oral (N = 17) vs reference 127 mg eliglustat oral alone (N = 19)",1.19%
same,"Ratio (%) of geometric least squares mean, Cmax","[1]; CYP2D6 non-PMs, single dose Day 1, test 600 mg rifampin IV + 127 mg eliglustat oral (N = 19) vs reference 127 mg eliglustat oral alone (N = 19)",1.19%
same,increase in eliglustat AUC,[1]; URMs,11%
same,Cmax,"[1]; human, plasma, iv, CYP2D6 non-PMs (N = 19), eliglustat 127 mg single dose + rifampin 600 mg IV single dose, concomitant period Day 1, mean (SD)",17.9 ng/mL
same,half-life,"[1]; human, plasma, iv, t1/2z, CYP2D6 PMs, eliglustat 84 mg single dose + rifampin 600 mg IV single dose, concomitant period Day 1, mean (SD)",6.9 h
same,Tmax,"[1]; human, plasma, iv, CYP2D6 PMs, eliglustat 84 mg single dose + rifampin 600 mg IV single dose, concomitant period Day 1",4 h
same,Tmax,"[1]; human, plasma, iv, CYP2D6 non-PMs (N = 19), eliglustat 127 mg single dose + rifampin 600 mg IV single dose, concomitant period Day 1",3 h
same,AUC,[1]; [7],922 ng·h/mL
same,Cmax,[1]; [7],113 ng/mL
same,Tmax,"[1]; human, plasma, oral, 84 mg, CYP2D6 PMs, eliglustat 84 mg BID, monotherapy period Days 2 to 6",3 h
same,AUC,[1]; [8],295 ng·h/mL
same,AUC,[1]; [9],378 ng·h/mL
same,Cmax,[1]; [8],42.8 ng/mL
same,Cmax,[1]; [9],54.7 ng/mL
same,Tmax,"[1]; human, plasma, oral, 127 mg, CYP2D6 non-PMs (N = 19), eliglustat 127 mg BID, monotherapy period Days 2 to 6",2 h
same,AUC,[1]; [10],38 ng·h/mL
same,AUC,[1]; [11],29.3 ng·h/mL
same,AUC,[1]; [12],31 ng·h/mL
same,Cmax,[1]; [10],5.7 ng/mL
same,Cmax,[1]; [11],4.67 ng/mL
same,Cmax,[1]; [12],4.89 ng/mL
same,Tmax,"[1]; human, plasma, po, CYP2D6 PMs, eliglustat 84 mg BID + rifampin 600 mg oral QD, concomitant period Days 2 to 6",2.5 h
same,Tmax,"[1]; human, plasma, po, CYP2D6 non-PMs (N = 18), eliglustat 127 mg BID + rifampin 600 mg oral QD, concomitant period Days 2 to 6",1.5 h
same,changes in eliglustat exposure,"[1]; in the presence of a single IV infusion of rifampin, called negligible",< 19%
same,effect of a single intravenous dose of rifampin on eliglustat,"[1]; single IV rifampin dose, overall statement",no effect
same,half-life,"[2]; human, plasma, oral",4.2 to 5.11 h
same,time to steady-state,"[2]; repeated doses of eliglustat, graphical examination of Ctrough values",approximately 4 days
same,tolerability,Safety assessments; administered alone and with ketoconazole,well tolerated
same,subjects with dysmenorrhea of moderate intensity,Safety assessments; concomitant dosing of eliglustat with ketoconazole,3.0%
same,number of AEs,Safety assessments; [13],33 AEs
same,subjects with AEs,Safety assessments; [13],48.5%
same,subjects reporting AEs related to eliglustat,"Safety assessments; concomitant dosing with ketoconazole, N = 33",36.4%
same,subjects reporting AEs possibly related to both eliglustat and ketoconazole,"Safety assessments; concomitant dosing, N = 33",33.3%
same,subjects reporting treatment-related AEs,"Safety assessments; following a single dose of eliglustat, Day 1, N = 36",5.6%
same,QTcF interval prolongation,Safety assessments; ketoconazole study,no clinically significant prolongations of QTcF interval
same,"Any adverse event (AE), number of events",Safety assessments; [14],58 N
same,"Any adverse event (AE), number of subjects",Safety assessments; [14],20 (55.6%) N (%)
same,"Any treatment-related AE, number of events",Safety assessments; [14],45 N
same,"Any treatment-related AE, number of subjects",Safety assessments; [14],15 (41.7%) N (%)
same,"Discontinuations due to AE, number of events",Safety assessments; [14],0 N
same,"Discontinuations due to AE, number of subjects",Safety assessments; [14],0 (0.0%) N (%)
same,"Serious AEs, number of events",Safety assessments; [14],0 N
same,"Serious AEs, number of subjects",Safety assessments; [14],0 (0.0%) N (%)
same,"Severe AEs, number of events",Safety assessments; [14],0 N
same,"Severe AEs, number of subjects",Safety assessments; [14],0 (0.0%) N (%)
same,subjects with dysmenorrhea of moderate intensity,Safety assessments; multiple-dose eliglustat,2.9%
same,number of AEs,Safety assessments; [15],21 AEs
same,subjects with AEs,Safety assessments; [15],32.4%
same,subjects reporting treatment-related AEs,"Safety assessments; multiple-dose eliglustat, N = 34",23.5%
same,subjects with headache of moderate intensity,"Safety assessments; multiple-dose eliglustat, possibly related to eliglustat, unlikely related to ketoconazole",2.9%
